ChEMBL document CHEMBL4725411, “A Phosphoramidate Strategy Enables Membrane Permeability of a Non-nucleotide Inhibitor of the Prolyl Isomerase Pin1” (ACS Med Chem Lett, 2020)
The source made the active and inactive calls. No cut-off for these calls is given here.

How the values were obtained:
[1] = Prodrug conversion in human MDA-MB-231 cells assessed as increase in Pin1 level at 5 uM in presence of 100 uM TrpGc Hint1 inhibitor; assay type: ADME, cell-based; details: mda-mb-231, 5 µM
How it was run: (§1)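 MDA-MB-231 cells treated over a dose series for 72 h (longer than 24 h), with or without the Hint1 inhibitor TrpGc at 100 μM. Pin1 abundance at normal temperature used as the read-out.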

[2] = Prodrug conversion in cell free extract; assay type: ADME
How it was run: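 Cell-free control run in medium without cells, then ethyl acetate extraction and UPLC-MS for the intermediate and the free phosphate.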

[3] = Octanol/water partition coefficient, logP of compound; assay type: physicochemical
[4] = Prodrug conversion in human MDA-MB-231 cells assessed as increase in Pin1 level mesured longer than 24 hrs; assay type: ADME, cell-based; details: mda-mb-231, 24 h; how it was run: as §1
PC-3 [5] = assay: Antiproliferative activity in human PC-3 cells after 72 hrs by ATP-Glo assay; assay type: functional, cell-based
How it was run: (§2)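 PC3 cells grown to higher confluence, compound exposure 72 h. Proliferation read by ATP-Glo luminescence or by MTT.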

[6] = Prodrug conversion in human K562 cells assessed as cytosolic enzyme product of 1-R-phosphate after 5 hrs by UPLC-MS analysis; assay type: ADME, cell-based; details: k562, 5 h
How it was run: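 K562 cells exposed 5 h in serum-free medium, then washed extensively, centrifuged and extracted with ethyl acetate. Products quantified by UPLC-MS. DMSO solvent control subtracted as background. Average of duplicates with full range.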

PC-3 [7] = assay: Antiproliferative activity in human PC-3 cells after 72 hrs by MTT assay; assay type: functional, cell-based; how it was run: as §2
[8] = Prodrug release in human MDA-MB-231 cells assessed as 1R-phosphate binding to Pin1 at 25 uM at fixed temperature 48 degC by Western blot based assay; assay type: ADME, cell-based; details: mda-mb-231, 25 µM
How it was run: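 MDA-MB-231 cells dosed at 25 μM or with 0.25% DMSO for 5 h, heated at a fixed 48 °C and lysed. Soluble Pin1 measured by Western blot in biological quadruplicates.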

[9] = Prodrug release in human K562 cells assessed as 1R-phosphate binding to Pin1 at 25 uM after 5 hrs by Western blot based cellular thermal shift assay; assay type: ADME, cell-based; details: k562, 5 h
How it was run: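 K562 cells exposed to prodrug at 25 μM or 0.25% DMSO for 5 h, then heated across 38–60 °C and lysed. Soluble Pin1 measured by Western blot. Three independent experiments, error as SEM.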

PC-3 [10] = assay: Inhibition of colony formation in human PC-3 cells; assay type: functional, cell-based
How it was run: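 PC3 cells treated at low density, colony formation scored. Mean of triplicate experiments, error as SD.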

[11] = target: Peptidyl-prolyl cis-trans isomerase NIMA-interacting 1 (Homo sapiens, UniProt Q13526); assay: Displacement of FITC-WFYpSPFLE from human Pin1 (45-163) catalytic domain by fluorescence polarization assay
Chain of Peptidyl-prolyl cis-trans isomerase NIMA-interacting 1 (Q13526 whole entry, the tested form may be a part): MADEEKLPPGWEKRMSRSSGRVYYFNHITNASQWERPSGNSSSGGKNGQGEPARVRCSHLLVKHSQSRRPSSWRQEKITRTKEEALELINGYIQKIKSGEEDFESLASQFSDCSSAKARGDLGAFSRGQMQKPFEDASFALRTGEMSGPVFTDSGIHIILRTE

Drug metabolism [1]	Drug metabolism [2]	logP [3]	Drug metabolism [4]	Drug metabolism [6]	Drug metabolism [8]	Drug metabolism [9]	IC50 [11] [µM]	Structure (SMILES)	Activity (PC-3 [5])	Activity (PC-3 [7])	inhibition (PC-3 [10])
Metabolite_Notdetected	Metabolite_Notdetected	0.27	Metabolite_Detected	Metabolite_Detected	Metabolite_Detected	Metabolite_Detected	> 10	CCOC(=O)CNP(=O)(OC[C@@H](Cc1ccccc1)NC(=O)c1cc2ccccc2s1)Oc1ccccc1 (some centres undefined)	inactive	inactive	Active
		< -4.6						O=C(N[C@@H](COP(=O)(O)O)Cc1ccccc1)c1cc2ccccc2s1			
							> 10	CCOC(=O)CNP(=O)(OC[C@H](Cc1ccccc1)NC(=O)c1cc2ccccc2s1)Oc1ccccc1 (some centres undefined)			inactive
